From ChEMBL document CHEMBL4368869, “'Second-generation' 1,2,3-triazole-based inhibitors of Porphyromonas gingivalis adherence to oral streptococci and biofilm formation” (Medchemcomm, 2019) come the findings set out here.

The test system of the first data set is Porphyromonas gingivalis. The experiment in a line: Antibiofilm activity against Porphyromonas gingivalis ATCC 33277 assessed as inhibition of Porphyromonas gingivalis ATCC 33277 adherence to Streptococcus gordonii after 22 hrs by laser scanning confocal microscopic analysis. Format: functional, organism-based. Summed up: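 S. gordonii DL-1, labelled with hexidium iodide and adjusted to OD600 0.8 in PBS, is grown 24 h at 37 °C with shaking under anaerobic conditions on coverslips. Carboxyfluorescein-labelled P. gingivalis (OD600 0.4) is pre-incubated 30 min with compound (final 0–60 μM, 0.1% DMSO) and added, then incubated anaerobically 22 h. After PFA fixation, confocal imaging reads the green/red fluorescence ratio. IC50 is the concentration halving that ratio. Triplicates, three independent experiments.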
For the molecule `CCN(CC)c1nc(-c2cn(-c3ccc(-c4nc(-c5ccccc5)c(-c5ccccc5)o4)cc3)nn2)nc(N(CC)CC)n1`, the IC50 entry is reported as “Not Active”. Same read-out and setting: the result for `COc1ccc(-c2nc(-c3ccc(-n4cc(-c5nc(Nc6ccc(F)cc6)nc(Nc6ccc(F)cc6)n5)nn4)cc3)oc2-c2ccc(OC)cc2)cc1` reads “Not Active”; that for `COc1ccccc1-c1cn(-c2ccc([S+]([O-])Cc3nc(-c4ccccc4)c(-c4ccccc4)o3)cc2)nn1` (stereo unspecified), “Not Active”; that for `COc1ccc(-c2nc(-c3ccccc3-n3cc(-c4nc(Nc5ccc(F)cc5)nc(Nc5ccc(F)cc5)n4)nn3)oc2-c2ccc(OC)cc2)cc1`, “Not Active”. With `COc1ccc2cc(-c3cn(-c4ccc([S+]([O-])Cc5nc(-c6ccccc6)c(-c6ccccc6)o5)cc4)nn3)ccc2c1` (stereo unspecified), the IC50 entry was “Not Active”.

For `Fc1ccccc1Nc1nc(Nc2ccccc2F)nc(-c2cn(-c3ccc(-c4nc(-c5ccc(Cl)cc5)c(-c5ccc(Cl)cc5)o4)cc3)nn2)n1`, the IC50 result is recorded as “Not Active”. Take `[O-][S+](Cc1nc(-c2ccccc2)c(-c2ccccc2)o1)c1ccc(-n2cc(-c3ccccc3C(F)(F)F)nn2)cc1` (stereo unspecified): the IC50 result is “Not Active”. As to `Fc1ccccc1Nc1nc(Nc2ccccc2F)nc(-c2cn(-c3cccc(-c4nc(-c5ccco5)c(-c5ccco5)o4)c3)nn2)n1`, the IC50 entry was “Not Active”. Consider `CCN(CC)c1nc(-c2cn(-c3cccc(-c4nc(-c5ccc(F)cc5)c(-c5ccc(F)cc5)o4)c3)nn2)nc(N(CC)CC)n1`, for which the IC50 entry was “Not Active”.

With `CCN(CC)c1nc(-c2cn(-c3cccc(-c4nc(-c5ccco5)c(-c5ccco5)o4)c3)nn2)nc(N(CC)CC)n1`, the IC50 result is “Not Active”. On the same count and under the same terms, the result for `COc1ccc(-c2nc(-c3cccc(-n4cc(-c5nc(Nc6ccc(F)cc6)nc(Nc6ccc(F)cc6)n5)nn4)c3)oc2-c2ccc(OC)cc2)cc1` reads “Not Active”; that for `Fc1ccc(Nc2nc(Nc3ccc(F)cc3)nc(-c3cn(-c4ccc(-c5nc(-c6ccccc6)c(-c6ccccc6)o5)cc4)nn3)n2)cc1`, “Not Active”.

`[O-][S+](Cc1nc(-c2ccccc2)c(-c2ccccc2)o1)c1ccc(-n2cc(-c3ccc(F)cc3)nn2)cc1` (stereo unspecified): the IC50 entry is recorded as “Not Active”. The same measure, in the same setting: the result for `COc1ccc2cc(-c3cn(-c4ccc(S(=O)(=O)Cc5nc(-c6ccccc6)c(-c6ccccc6)o5)cc4)nn3)ccc2c1` reads “Not Active”. The same measure, in the same setting: the result for `CCN(CC)c1nc(-c2cn(-c3ccc(-c4nc(-c5ccco5)c(-c5ccco5)o4)cc3)nn2)nc(N(CC)CC)n1` reads “Not Active”; that for `O=S(=O)(Cc1nc(-c2ccccc2)c(-c2ccccc2)o1)c1ccc(-n2cc(-c3cccnc3)nn2)cc1`, “Not Active”. As to `Fc1ccc(Nc2nc(Nc3ccc(F)cc3)nc(-c3cn(-c4cccc(-c5nc(-c6ccc(F)cc6)c(-c6ccc(F)cc6)o5)c4)nn3)n2)cc1`, the IC50 result is reported as “Not Active”. Still for that read-out and setting: the result for `CCCCCc1ccc(-c2cn(-c3ccc([S+]([O-])Cc4nc(-c5ccccc5)c(-c5ccccc5)o4)cc3)nn2)cc1` (stereo unspecified) reads “Not Active”. The same measure, in the same setting: the result for `Fc1ccccc1Nc1nc(Nc2ccccc2F)nc(-c2cn(-c3ccc(-c4nc(-c5ccco5)c(-c5ccco5)o4)cc3)nn2)n1` reads “Not Active”; that for `Fc1ccccc1Nc1nc(Nc2ccccc2F)nc(-c2cn(-c3ccc(-c4nc(-c5ccccc5)c(-c5ccccc5)o4)cc3)nn2)n1`, “Not Active”; that for `CCN(CC)c1nc(-c2cn(-c3cccc(-c4nc(-c5ccc(OC)cc5)c(-c5ccc(OC)cc5)o4)c3)nn2)nc(N(CC)CC)n1`, “Not Active”. As to `Fc1ccc(Nc2nc(Nc3ccc(F)cc3)nc(-c3cn(-c4ccccc4-c4nc(-c5ccccc5)c(-c5ccccc5)o4)nn3)n2)cc1`, the IC50 entry is reported as “Not Active”. Still for that read-out and setting: the result for `COc1ccc(-c2nc(-c3cccc(-n4cc(-c5nc(Nc6ccccc6F)nc(Nc6ccccc6F)n5)nn4)c3)oc2-c2ccc(OC)cc2)cc1` reads “Not Active”.

On to `[O-][S+](Cc1nc(-c2ccccc2)c(-c2ccccc2)o1)c1ccc(-n2cc(-c3ccc(Oc4ccccc4)cc3)nn2)cc1` (stereo unspecified), for which the IC50 entry was “Not Active”. Same read-out and setting: the same measure for `[O-][S+](Cc1nc(-c2ccccc2)c(-c2ccccc2)o1)c1ccc(-n2cc(-c3cccnc3)nn2)cc1` (stereo unspecified): “Not Active”; for `O=S(=O)(Cc1nc(-c2ccccc2)c(-c2ccccc2)o1)c1ccc(-n2cc(-c3ccccc3C(F)(F)F)nn2)cc1`: “Not Active”.

Regarding `[O-][S+](Cc1nc(-c2ccccc2)c(-c2ccccc2)o1)c1ccc(-n2cc(-c3cc(C(F)(F)F)cc(C(F)(F)F)c3)nn2)cc1` (stereo unspecified), the IC50 entry was “Not Active”.

In the next data set the test system is TIGK. Nature of the data set: Cytotoxicity against human TIGK cells assessed as increase in LDH release at 5 to 40 uM after 18 hrs by LDH release assay. The format is cell-based. The essentials: (§1)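 Immortalized gingival keratinocytes (TIGK) are seeded at 4000 cells/well, grown 24 h, then exposed 18 h to compound in fresh medium. Supernatant is mixed with LDH substrate for 30 min at room temperature, stopped, and read at OD 490 nm. Kit lysis buffer for 1 h serves as the positive control; medium alone is the negative control. Triplicate samples.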
In the case of `CCN(CC)c1nc(-c2cn(-c3ccc(-c4nc(-c5ccc(Cl)cc5)c(-c5ccc(Cl)cc5)o4)cc3)nn2)nc(N(CC)CC)n1`, the Activity entry was “Non-Toxic”.

The next data set has as its system TIGK. The experiment in a line: Cytotoxicity against human TIGK cells assessed as increase in LDH release at 5 to 60 uM after 18 hrs by LDH release assay. Format: cell-based. The essentials:
as §1
As for `Fc1ccc(Nc2nc(Nc3ccc(F)cc3)nc(-c3cn(-c4cccc(-c5nc(-c6ccccc6)c(-c6ccccc6)o5)c4)nn3)n2)cc1`, the Activity entry is on record as “Non-Toxic”. The same measure, in the same setting: the same measure for `Fc1ccc(Nc2nc(Nc3ccc(F)cc3)nc(-c3cn(-c4ccccc4-c4nc(-c5ccco5)c(-c5ccco5)o4)nn3)n2)cc1`: “Non-Toxic”.

The subject of another data set is TIGK. The experiment in a line: Cytotoxicity against human TIGK cells assessed as increase in LDH release at 5 to 20 uM after 18 hrs by LDH release assay. Format: cell-based. The essentials:
as §1
Background: Release of lactate dehydrogenase indicates damage to the cell membrane.
`Fc1ccc(Nc2nc(Nc3ccc(F)cc3)nc(-c3cn(-c4ccc(-c5nc(-c6ccc(F)cc6)c(-c6ccc(F)cc6)o5)cc4)nn3)n2)cc1`: the Activity result is recorded as “Non-Toxic”.

Another data set concerns TIGK. Nature of the data set: Cytotoxicity against human TIGK cells assessed as reduction in ATP levels at 5 to 40 uM after 18 hrs by CellTiterGlo reagent-based assay. The format is cell-based. Summed up: (§2)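 TIGK cells are seeded at 4000/well and grown 24 h, then exposed 18 h to compound. They are washed three times with PBS and treated with CellTiterGlo substrate, 2 min with shaking plus 10 min static. Total ATP is read by luminescence. Reduction is judged against cells in medium with 0.1% DMSO, p<0.05.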
In the case of `CCN(CC)c1nc(-c2cn(-c3ccc(-c4nc(-c5ccc(Cl)cc5)c(-c5ccc(Cl)cc5)o4)cc3)nn2)nc(N(CC)CC)n1`, the Activity entry was “Non-Toxic”.

Another data set concerns TIGK. The experiment in a line: Cytotoxicity against human TIGK cells assessed as reduction in ATP levels at 5 to 60 uM after 18 hrs by CellTiterGlo reagent-based assay. The format is cell-based. Summed up: as §2
Turning to `Fc1ccc(Nc2nc(Nc3ccc(F)cc3)nc(-c3cn(-c4ccccc4-c4nc(-c5ccco5)c(-c5ccco5)o4)nn3)n2)cc1`, the Activity result is recorded as “Non-Toxic”.

Another data set deals with TIGK. Nature of the data set: Cytotoxicity against human TIGK cells assessed as reduction in ATP levels at 5 to 20 uM after 18 hrs by CellTiterGlo reagent-based assay. The format is cell-based. Summed up: as §2
(Cellular ATP, detected with luciferase, serves as a proxy for viable cell number.)
As to `Fc1ccc(Nc2nc(Nc3ccc(F)cc3)nc(-c3cn(-c4ccc(-c5nc(-c6ccc(F)cc6)c(-c6ccc(F)cc6)o5)cc4)nn3)n2)cc1`, the Activity entry is reported as “Non-Toxic”.

A further data set concerns TIGK. The experiment in a line: Cytotoxicity against human TIGK cells assessed as reduction in ATP levels after 18 hrs by CellTiterGlo reagent-based assay. The format is cell-based. Summed up:
as §2
Take `Fc1ccc(Nc2nc(Nc3ccc(F)cc3)nc(-c3cn(-c4cccc(-c5nc(-c6ccccc6)c(-c6ccccc6)o5)c4)nn3)n2)cc1`: the Activity entry is “Dose-dependent effect”.

Another data set concerns TIGK. Nature of the data set: Cytotoxicity against human TIGK cells assessed as reduction in ATP levels at 60 uM after 18 hrs by CellTiterGlo reagent-based assay. Format: cell-based. The essentials: as §2
For `Fc1ccc(Nc2nc(Nc3ccc(F)cc3)nc(-c3cn(-c4cccc(-c5nc(-c6ccccc6)c(-c6ccccc6)o5)c4)nn3)n2)cc1`, the Activity result is reported as “Toxic”.
